The values that follow come from ChEMBL document CHEMBL1155396, “The synthesis and angiotensin converting enzyme (ACE) inhibitory activity of chalcones and their pyrazole derivatives” (Bioorg Med Chem Lett, 2010).

For experiment [1], the target named is T1, Angiotensin-converting enzyme (Oryctolagus cuniculus) (UniProt P12822).
T1 sequence (whole entry): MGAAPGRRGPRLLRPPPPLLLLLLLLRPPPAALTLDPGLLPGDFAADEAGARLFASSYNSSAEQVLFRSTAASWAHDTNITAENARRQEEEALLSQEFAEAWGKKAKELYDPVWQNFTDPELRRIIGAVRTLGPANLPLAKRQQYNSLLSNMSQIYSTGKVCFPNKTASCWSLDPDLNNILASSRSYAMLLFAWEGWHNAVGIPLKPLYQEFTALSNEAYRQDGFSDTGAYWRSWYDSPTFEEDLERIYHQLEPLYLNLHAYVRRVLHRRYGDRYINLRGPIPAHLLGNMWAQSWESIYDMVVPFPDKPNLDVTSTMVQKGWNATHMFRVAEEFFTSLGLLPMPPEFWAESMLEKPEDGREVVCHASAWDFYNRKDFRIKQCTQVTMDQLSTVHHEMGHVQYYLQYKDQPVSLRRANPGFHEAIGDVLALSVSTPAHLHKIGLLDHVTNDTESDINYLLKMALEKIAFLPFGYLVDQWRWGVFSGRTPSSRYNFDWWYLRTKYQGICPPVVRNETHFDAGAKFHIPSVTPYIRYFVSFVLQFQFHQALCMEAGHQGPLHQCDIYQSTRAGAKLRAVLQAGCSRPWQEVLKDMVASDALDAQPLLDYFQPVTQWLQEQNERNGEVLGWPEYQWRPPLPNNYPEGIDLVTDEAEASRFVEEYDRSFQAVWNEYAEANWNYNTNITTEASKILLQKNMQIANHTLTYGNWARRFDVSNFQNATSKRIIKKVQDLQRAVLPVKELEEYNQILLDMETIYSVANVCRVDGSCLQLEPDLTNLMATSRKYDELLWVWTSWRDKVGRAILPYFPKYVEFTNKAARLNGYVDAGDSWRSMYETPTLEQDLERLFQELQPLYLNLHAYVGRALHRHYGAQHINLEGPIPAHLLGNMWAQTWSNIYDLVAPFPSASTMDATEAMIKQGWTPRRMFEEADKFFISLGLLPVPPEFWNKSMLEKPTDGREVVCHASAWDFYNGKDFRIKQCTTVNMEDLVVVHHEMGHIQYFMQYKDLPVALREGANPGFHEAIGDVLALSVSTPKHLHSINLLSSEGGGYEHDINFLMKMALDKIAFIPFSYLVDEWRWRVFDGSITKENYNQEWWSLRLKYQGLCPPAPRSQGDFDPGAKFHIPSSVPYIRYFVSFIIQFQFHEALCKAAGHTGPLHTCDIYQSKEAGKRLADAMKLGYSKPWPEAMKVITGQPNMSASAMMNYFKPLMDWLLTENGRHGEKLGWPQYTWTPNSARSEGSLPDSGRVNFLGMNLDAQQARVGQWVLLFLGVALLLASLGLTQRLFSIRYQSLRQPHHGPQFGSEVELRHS
The experiment can be described thus: (§1) Inhibition of ACE in rabbit lung assessed as decrease in dansylglycine concentration after 5 mins by HPLC analysis. In a few lines:
(§2)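 Rabbit lung ACE, pre-incubated 5 min at 37 °C with compound dissolved in HEPES assay buffer. Reaction started with substrate dansyltriglycine (7.86 mM) plus internal standard dansyl-L-glutamine (0.353 mM), both in the added combined solution. Incubation time was set from a calibration curve. Dansylglycine was quantified by reversed-phase HPLC with UV detection, using isocratic 10 mM NaH₂PO₄ (pH 7)/acetonitrile 88:12. Percent inhibition was taken versus control, with IC50 by nonlinear regression; means of three experiments.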

In experiment [2] the target is T2, Angiotensin-converting enzyme (Oryctolagus cuniculus, UniProt P12822).
T2 sequence (P12822 whole entry): T1 sequence (whole entry)
The description is as §1. In a few lines:
as §2

Take `COc1ccc(/C=C/C(=O)c2cc(OC)c(OC)c(OC)c2)cc1N`: the inhibition entry in experiment [1] was “Dose-dependent effect”. The half-inhibitory concentration (IC50) in experiment [2] was 219 µM.

On to `COc1cc(/C=C/C(=O)c2cc(OC)c(OC)c(OC)c2)ccc1O`, for which the inhibition result in experiment [1] was “Dose-dependent effect”. Also, in experiment [2], the half-inhibitory concentration (IC50) is 246 µM.

In the case of `O=c1c(O[C@@H]2O[C@H](CO)[C@H](O)[C@H](O)[C@H]2O)c(-c2ccc(O)cc2)oc2cc(O)cc(O)c12` [TRIFOLIN], in experiment [2], the 50% inhibitory concentration (IC50) worked out at 260 µM.

With `COc1ccc(/C=C/C(=O)c2cc(OC)c(OC)c(OC)c2)cc1`, the half-inhibitory concentration (IC50) in experiment [2] is 574 µM.

For the molecule `COc1ccc(C2CC(c3cc(OC)c(OC)c(OC)c3)=NN2C)cc1F` (centres undefined), in experiment [2], the IC50 turned out to be 770 µM.

As to `COc1cc(C(=O)/C=C/c2ccc([N+](=O)[O-])c(O)c2)cc(OC)c1OC`, in experiment [2], the IC50 turned out to be 552 µM.

As for `COc1cccc(/C=C/C(=O)c2cc(OC)c(OC)c(OC)c2)c1`, the IC50 in experiment [2] came out at 622 µM.

For `O=c1cc(-c2ccc(O)c(O)c2)oc2cc(O[C@@H]3O[C@H](CO)[C@@H](O)[C@H](O)[C@H]3O)cc(O)c12` [GALUTEOLIN], the half-inhibitory concentration (IC50) in experiment [2] amounted to 280 µM.

As for `COc1cc(C2CC(c3cc(OC)c(OC)c(OC)c3)=NN2C)ccc1O` (centres undefined), the 50% inhibitory concentration (IC50) in experiment [2] was 674 µM.

Regarding `O=C(O)[C@H]1O[C@@H](Oc2c(-c3ccc(O)c(O)c3)oc3cc(O)cc(O)c3c2=O)[C@H](O)[C@@H](O)[C@@H]1O` [QUERCETIN GLUCURONIDE], in experiment [2], the IC50 worked out at 200 µM.

Consider `COc1ccc(C2CC(c3cc(OC)c(OC)c(OC)c3)=NN2C)cc1[N+](=O)[O-]` (centres undefined), for which the inhibition result in experiment [1] is “Dose-dependent effect”.

As to `COc1cc(C(=O)/C=C/c2ccccc2)cc(OC)c1OC`, in experiment [1], the inhibition entry is “Dose-dependent effect”. Further, the IC50 in experiment [2] was 338 µM.

On to `COc1cc(C2=NN(C)C(c3ccccc3)C2)cc(OC)c1OC` (centres undefined), for which the half-maximal inhibitory concentration (IC50) in experiment [2] is 805 µM.

Turning to `COc1cccc(C2CC(c3cc(OC)c(OC)c(OC)c3)=NN2C)c1` (centres undefined), the IC50 in experiment [2] came out at 889 µM.

`COc1ccc(/C=C/C(=O)c2cc(OC)c(OC)c(OC)c2)cc1O`: the inhibition entry in experiment [1] was “Dose-dependent effect”. Also, in experiment [2], the IC50 was 225 µM.

As to `O=c1cc(-c2ccc(O)cc2)oc2cc(O)cc(O)c12` [APIGENIN], the IC50 in experiment [2] came to 280 µM.

Regarding `COc1ccc(C2CC(c3cc(OC)c(OC)c(OC)c3)=NN2C)cc1O` (centres undefined), in experiment [2], the IC50 was found to be 762 µM.

Regarding `COc1ccc(C2CC(c3cc(OC)c(OC)c(OC)c3)=NN2C)cc1` (centres undefined), the inhibition entry in experiment [1] is “Dose-dependent effect”. Besides, the IC50 in experiment [2] stood at 435 µM.

Turning to `COc1ccc(/C=C/C(=O)c2cc(OC)c(OC)c(OC)c2)cc1F`, the IC50 in experiment [2] worked out at 570 µM.

For `COc1ccc(C2CC(c3cc(OC)c(OC)c(OC)c3)=NN2C)cc1N` (centres undefined), the IC50 in experiment [2] was found to be 749 µM.

`COc1ccc(C2C[C-](c3cc(OC)c(OC)c(OC)c3)N=[N+]2C)cc1[N+](=O)[O-]` (centres undefined): in experiment [2], the half-maximal inhibitory concentration (IC50) stood at 213 µM.

As to `COc1ccc(/C=C/C(=O)c2cc(OC)c(OC)c(OC)c2)cc1[N+](=O)[O-]`, in experiment [2], the IC50 was 516 µM.

As for `COc1cc([C-]2CC(c3ccc([N+](=O)[O-])c(O)c3)[N+](C)=N2)cc(OC)c1OC` (centres undefined), the IC50 in experiment [2] was 599 µM.

On to `O=c1cc(-c2ccc(O)c(O)c2)oc2cc(O)cc(O)c12` [LUTEOLIN], for which, in experiment [2], the IC50 worked out at 290 µM.

By IC50 is commonly meant the concentration that inhibits the measured activity by half.
